Laboratory results taken from ChEMBL document CHEMBL4689842, “EUbOPEN Chemogenomics Library wave 1” (2021).

Test system: HEK-293T
Experiment: Multiplex assay against HEK293T;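 for Population Tubulin-Different-Phenotype (%): share of the cells with healthy nuclei that show this phenotype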
Type: toxicity, cell-based
Settings: human
In short: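 At seeding, live cells were stained with Hoechst33342, BioTracker Green Microtubule Cytoskeleton Dye, MitoTracker Red and Annexin V Alexa Fluor 680. After compound addition they were imaged on a CQ1 microscope at 37°C and 5% CO2, and CellPathfinder machine-learning gating sorted them into Hoechst high-intensity objects or normal cells, with normal cells further split into healthy, pyknosed or fragmented nuclei and pyknosed cells into mitotic or apoptotic. Tubulin, mitochondrial-mass and membrane-permeability phenotypes are given as per cents of cells with healthy nuclei.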

[1] = 12 h, 1 µM, compound concentration 1 uM, replicate 1
[2] = 12 h, 1 µM, compound concentration 1 uM, replicate 2
[3] = 12 h, 10 µM, compound concentration 10 uM, replicate 1
[4] = 12 h, 10 µM, compound concentration 10 uM, replicate 2
[5] = 24 h, 1 µM, compound concentration 1 uM, replicate 1
[6] = 24 h, 1 µM, compound concentration 1 uM, replicate 2
[7] = 24 h, 10 µM, compound concentration 10 uM, replicate 1
[8] = 24 h, 10 µM, compound concentration 10 uM, replicate 2
[9] = 48 h, 1 µM, compound concentration 1 uM, replicate 1
[10] = 48 h, 1 µM, compound concentration 1 uM, replicate 2
[11] = 48 h, 10 µM, compound concentration 10 uM, replicate 1
[12] = 48 h, 10 µM, compound concentration 10 uM, replicate 2

CCc1ccc(OCc2ccccc2C(=O)Nc2ccc3nc(C)cc(N)c3c2)cc1.Cl
Population Apoptotic (%) [1]: 84% | Population Fragmented Nuclei (%) [1]: 28% | Population Healthy Nuclei (%) [1]: 7% | Population Hoechst High Intensity Objects (%) [1]: 18% | Population Membrane Permeable-Phenotype (%) [1]: 33% | Population Mitochondria Different-Phenotype (%) [1]: 100% | Population Mitotic Cells (%) [1]: 15% | Population Normal (%) [1]: 81% | Population Pyknosed Nuclei (%) [1]: 64% | Population Tubulin-Different-Phenotype (%) [1]: 66% | Total Cell Count [1]: 156 | Population Apoptotic (%) [2]: 73% | Population Fragmented Nuclei (%) [2]: 8% | Population Healthy Nuclei (%) [2]: 12% | Population Hoechst High Intensity Objects (%) [2]: 14% | Population Membrane Permeable-Phenotype (%) [2]: 0% | Population Mitochondria Different-Phenotype (%) [2]: 93% | Population Mitotic Cells (%) [2]: 26% | Population Normal (%) [2]: 85% | Population Pyknosed Nuclei (%) [2]: 79% | Population Tubulin-Different-Phenotype (%) [2]: 73% | Total Cell Count [2]: 146 | Population Apoptotic (%) [3]: 50% | Population Fragmented Nuclei (%) [3]: 19% | Population Healthy Nuclei (%) [3]: 0% | Population Hoechst High Intensity Objects (%) [3]: 24% | Population Membrane Permeable-Phenotype (%) [3]: 0% | Population Mitochondria Different-Phenotype (%) [3]: 0% | Population Mitotic Cells (%) [3]: 50% | Population Normal (%) [3]: 75% | Population Pyknosed Nuclei (%) [3]: 80% | Population Tubulin-Different-Phenotype (%) [3]: 0% | Total Cell Count [3]: 144 | Population Apoptotic (%) [4]: 62% | Population Fragmented Nuclei (%) [4]: 18% | Population Healthy Nuclei (%) [4]: 30% | Population Hoechst High Intensity Objects (%) [4]: 35% | Population Membrane Permeable-Phenotype (%) [4]: 11% | Population Mitochondria Different-Phenotype (%) [4]: 8% | Population Mitotic Cells (%) [4]: 37% | Population Normal (%) [4]: 64% | Population Pyknosed Nuclei (%) [4]: 51% | Population Tubulin-Different-Phenotype (%) [4]: 41% | Total Cell Count [4]: 175 | Population Apoptotic (%) [5]: 85% | Population Fragmented Nuclei (%) [5]: 18% | Population Hoechst High Intensity Objects (%) [5]: 19% | Population Mitochondria Different-Phenotype (%) [5]: 90% | Population Mitotic Cells (%) [5]: 14% | Population Normal (%) [5]: 80% | Population Pyknosed Nuclei (%) [5]: 72% | Population Tubulin-Different-Phenotype (%) [5]: 81% | Total Cell Count [5]: 152 | Population Apoptotic (%) [6]: 80% | Population Fragmented Nuclei (%) [6]: 10% | Population Healthy Nuclei (%) [6]: 9% | Population Hoechst High Intensity Objects (%) [6]: 15% | Population Membrane Permeable-Phenotype (%) [6]: 0% | Population Mitochondria Different-Phenotype (%) [6]: 100% | Population Mitotic Cells (%) [6]: 20% | Population Normal (%) [6]: 84% | Population Pyknosed Nuclei (%) [6]: 79% | Population Tubulin-Different-Phenotype (%) [6]: 100% | Total Cell Count [6]: 141 | Population Apoptotic (%) [7]: 44% | Population Fragmented Nuclei (%) [7]: 20% | Population Healthy Nuclei (%) [7]: 0% | Population Hoechst High Intensity Objects (%) [7]: 22% | Population Membrane Permeable-Phenotype (%) [7]: 0% | Population Mitochondria Different-Phenotype (%) [7]: 100% | Population Mitotic Cells (%) [7]: 55% | Population Normal (%) [7]: 77% | Population Pyknosed Nuclei (%) [7]: 79% | Total Cell Count [7]: 135 | Population Apoptotic (%) [8]: 42% | Population Fragmented Nuclei (%) [8]: 28% | Population Healthy Nuclei (%) [8]: 21% | Population Hoechst High Intensity Objects (%) [8]: 26% | Population Membrane Permeable-Phenotype (%) [8]: 18% | Population Mitochondria Different-Phenotype (%) [8]: 18% | Population Mitotic Cells (%) [8]: 57% | Population Normal (%) [8]: 73% | Population Pyknosed Nuclei (%) [8]: 50% | Population Tubulin-Different-Phenotype (%) [8]: 100% | Total Cell Count [8]: 103 | Population Apoptotic (%) [9]: 85% | Population Fragmented Nuclei (%) [9]: 26% | Population Healthy Nuclei (%) [9]: 2% | Population Hoechst High Intensity Objects (%) [9]: 22% | Population Mitochondria Different-Phenotype (%) [9]: 66% | Population Mitotic Cells (%) [9]: 14% | Population Normal (%) [9]: 77% | Population Pyknosed Nuclei (%) [9]: 70% | Population Tubulin-Different-Phenotype (%) [9]: 66% | Total Cell Count [9]: 155 | Population Apoptotic (%) [10]: 92% | Population Fragmented Nuclei (%) [10]: 14% | Population Healthy Nuclei (%) [10]: 11% | Population Hoechst High Intensity Objects (%) [10]: 11% | Population Membrane Permeable-Phenotype (%) [10]: 0% | Population Mitochondria Different-Phenotype (%) [10]: 84% | Population Mitotic Cells (%) [10]: 7% | Population Normal (%) [10]: 88% | Population Pyknosed Nuclei (%) [10]: 73% | Population Tubulin-Different-Phenotype (%) [10]: 84% | Total Cell Count [10]: 124 | Population Apoptotic (%) [11]: 49% | Population Fragmented Nuclei (%) [11]: 20% | Population Healthy Nuclei (%) [11]: 0% | Population Hoechst High Intensity Objects (%) [11]: 22% | Population Membrane Permeable-Phenotype (%) [11]: 0% | Population Mitochondria Different-Phenotype (%) [11]: 0% | Population Mitotic Cells (%) [11]: 50% | Population Normal (%) [11]: 77% | Population Pyknosed Nuclei (%) [11]: 79% | Population Tubulin-Different-Phenotype (%) [11]: 0% | Total Cell Count [11]: 132 | Population Apoptotic (%) [12]: 33% | Population Fragmented Nuclei (%) [12]: 31% | Population Healthy Nuclei (%) [12]: 50% | Population Hoechst High Intensity Objects (%) [12]: 40% | Population Membrane Permeable-Phenotype (%) [12]: 13% | Population Mitochondria Different-Phenotype (%) [12]: 28% | Population Mitotic Cells (%) [12]: 66% | Population Normal (%) [12]: 59% | Population Pyknosed Nuclei (%) [12]: 17% | Population Tubulin-Different-Phenotype (%) [12]: 64% | Total Cell Count [12]: 176
